Data published in ChEMBL document CHEMBL3813688, “Synthesis, antitumor activity and mechanism of action of novel 1,3-thiazole derivatives containing hydrazide-hydrazone and carboxamide moiety” (Bioorg Med Chem Lett, 2016).
In brackets after ≈: the same amount, converted by molar mass.

Legend:
[1] = system: HeLa; assay: Cytotoxicity against human HeLa cells assessed as cell growth inhibition after 72 hrs by MTT assay; type: functional, cell-based
How it was run: (§1)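 MTT growth assay in human cancer lines (MCF-7, HepG2, BGC-823, HeLa, A549), 72 h after treatment; 5-fluorouracil as reference. IC50 (μg/mL) taken as concentration giving 50% growth inhibition versus untreated control.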

[2] = system: HepG2; assay: Cytotoxicity against human HepG2 cells assessed as cell growth inhibition after 72 hrs by MTT assay; type: functional, cell-based; conditions: HepG2, 72 h; how it was run: as §1
[3] = system: A549; assay: Cytotoxicity against human A549 cells assessed as cell growth inhibition after 72 hrs by MTT assay; type: functional, cell-based; conditions: A549, 72 h; how it was run: as §1
[4] = Cytotoxicity against human BCG823 cells assessed as cell growth inhibition after 72 hrs by MTT assay; type: functional, cell-based; conditions: BCG823, 72 h; how it was run: as §1
[5] = Cytotoxicity against human HL7702 cells assessed as cell growth inhibition after 72 hrs by MTT assay; type: cell-based; conditions: L02, 72 h
[6] = system: MCF7; assay: Cytotoxicity against human MCF7 cells assessed as cell growth inhibition after 72 hrs by MTT assay; type: functional, cell-based; conditions: MCF7, 72 h; how it was run: as §1
[7] = system: A549; assay: Cytotoxicity against human A549 cells assessed as cell growth inhibition at 20 ug/ml after 72 hrs by MTT assay; type: functional; conditions: A549, 72 h, read-out: GI
[8] = system: HeLa; assay: Cytotoxicity against human HeLa cells assessed as cell growth inhibition at 20 ug/ml after 72 hrs by MTT assay; type: functional; conditions: read-out: GI
[9] = system: MCF7; assay: Cytotoxicity against human MCF7 cells assessed as cell growth inhibition at 20 ug/ml after 72 hrs by MTT assay; type: functional; conditions: MCF7, 72 h, read-out: GI
[10] = system: MCF-7, HepG2, BGC-823, HeLa, A549 cancer cell lines (Homo sapiens); assay: Cytotoxicity against human MCF-7, HepG2, BGC-823, HeLa and A549 cells assessed as cell growth inhibition at 20 ug/ml after 72 hrs by MTT assay; conditions: read-out: GI
[11] = Cytotoxicity against human BCG823 cells assessed as cell growth inhibition at 20 ug/ml after 72 hrs by MTT assay; type: functional; conditions: BCG823, 72 h, read-out: GI
[12] = system: HepG2; assay: Cytotoxicity against human HepG2 cells assessed as cell growth inhibition at 20 ug/ml after 72 hrs by MTT assay; type: functional; conditions: HepG2, 72 h, read-out: GI

Compound	IC50 [1]	IC50 [2]	IC50 [3]	IC50 [4]	IC50 [5]	IC50 [6]	inhibition of growth at 20 µg/mL [7]	inhibition of growth at 20 µg/mL [8]	inhibition of growth at 20 µg/mL [9]	inhibition at 72 h, 20 ug/ml [10]	inhibition of growth at 20 µg/mL [11]	inhibition of growth at 20 µg/mL [12]
CN(C(=O)NC(=O)c1ccc(F)c(F)c1)c1nc(C(F)(F)F)c(C(=O)N/N=C/c2cccc(C(F)(F)F)c2)s1	4.21 µg/mL (≈ 7.27 µM)	5.6 µg/mL (≈ 9.66 µM)	6.52 µg/mL (≈ 11.3 µM)	4.46 µg/mL (≈ 7.7 µM)	23.5 µg/mL (≈ 40.5 µM)	4.15 µg/mL (≈ 7.16 µM)						
CNc1nc(C(F)(F)F)c(C(=O)N/N=C/c2cccc(C(F)(F)F)c2)s1	> 100 µg/mL	> 100 µg/mL	> 100 µg/mL	> 100 µg/mL		> 100 µg/mL	< 30%	< 30%	< 30%	< 30%	< 30%	< 30%
CN(C(=O)NC(=O)c1ccc(C(F)(F)F)cc1)c1nc(C(F)(F)F)c(C(=O)N/N=C/c2cccc(C(F)(F)F)c2)s1	6.2 µg/mL (≈ 10.1 µM)	7.95 µg/mL (≈ 13 µM)	6.66 µg/mL (≈ 10.9 µM)	1.84 µg/mL (≈ 3.01 µM)	18 µg/mL (≈ 29.4 µM)	8.95 µg/mL (≈ 14.6 µM)						
CNc1nc(C(F)(F)F)c(C(=O)N/N=C/c2ccc(C(F)(F)F)cc2)s1	> 100 µg/mL	> 100 µg/mL	> 100 µg/mL	> 100 µg/mL		> 100 µg/mL	< 30%	< 30%	< 30%	< 30%	< 30%	< 30%
CNc1nc(C)c(C(=O)N/N=C/c2cccc(C(F)(F)F)c2)s1	> 100 µg/mL	> 100 µg/mL	> 100 µg/mL	> 100 µg/mL		> 100 µg/mL	< 30%	< 30%	< 30%	< 30%	< 30%	< 30%
CCOC(=O)c1sc(NC)nc1C(F)(F)F							< 10%	< 10%	< 10%	< 10%	< 10%	< 10%
CNc1nc(C(F)(F)F)c(C(=O)N/N=C/c2cc(C(F)(F)F)cc(C(F)(F)F)c2)s1	> 100 µg/mL	> 100 µg/mL	> 100 µg/mL	> 100 µg/mL		> 100 µg/mL	< 30%	< 30%	< 30%	< 30%	< 30%	< 30%
CN(C(=O)NC(=O)c1c(Cl)cccc1Cl)c1nc(C(F)(F)F)c(C(=O)N/N=C/c2ccccc2C(F)(F)F)s1	5.23 µg/mL (≈ 8.54 µM)	8.95 µg/mL (≈ 14.6 µM)	12 µg/mL (≈ 19.6 µM)	4.12 µg/mL (≈ 6.73 µM)		6.24 µg/mL (≈ 10.2 µM)						
CN(C(=O)NC(=O)c1ccccc1F)c1nc(C(F)(F)F)c(C(=O)N/N=C/c2cccc(C(F)(F)F)c2)s1	19.1 µg/mL (≈ 34.1 µM)	20.3 µg/mL (≈ 36.2 µM)	19.4 µg/mL (≈ 34.6 µM)	16.3 µg/mL (≈ 29.1 µM)		20.5 µg/mL (≈ 36.6 µM)						
CNc1nc(C(F)(F)F)c(C(=O)N/N=C/c2ccccc2C(F)(F)F)s1	> 100 µg/mL	> 100 µg/mL	> 100 µg/mL	> 100 µg/mL		> 100 µg/mL	< 30%	< 30%	< 30%	< 30%	< 30%	< 30%
O=c1[nH]cc(F)c(=O)[nH]1 [FLUOROURACIL]	10.7 µg/mL (≈ 82.4 µM)		10.5 µg/mL (≈ 80.7 µM)	10.9 µg/mL (≈ 83.7 µM)	14.5 µg/mL (≈ 112 µM)	10.8 µg/mL (≈ 83 µM)						
CN(C(=O)NC(=O)c1ccc([N+](=O)[O-])cc1)c1nc(C(F)(F)F)c(C(=O)N/N=C/c2cccc(C(F)(F)F)c2)s1	4.12 µg/mL (≈ 7 µM)	4.73 µg/mL (≈ 8.04 µM)	5.42 µg/mL (≈ 9.21 µM)	1.67 µg/mL (≈ 2.84 µM)		4.39 µg/mL (≈ 7.46 µM)						
CN(C(=O)NC(=O)c1ccccc1F)c1nc(C(F)(F)F)c(C(=O)N/N=C/c2ccccc2C(F)(F)F)s1	10.1 µg/mL (≈ 18 µM)	5.39 µg/mL (≈ 9.6 µM)	6.32 µg/mL (≈ 11.3 µM)	4.67 µg/mL (≈ 8.32 µM)		12.2 µg/mL (≈ 21.8 µM)						
Cc1nc(N(C)C(=O)NC(=O)c2c(F)cccc2F)sc1C(=O)N/N=C/c1ccc(C(F)(F)F)cc1	40.5 µg/mL (≈ 77.2 µM)	> 100 µg/mL	60.4 µg/mL (≈ 115 µM)	65.5 µg/mL (≈ 125 µM)		30.6 µg/mL (≈ 58.2 µM)						
CN(C(=O)NC(=O)c1ccc(C(F)(F)F)cc1)c1nc(C(F)(F)F)c(C(=O)N/N=C/c2cc(C(F)(F)F)cc(C(F)(F)F)c2)s1	5.78 µg/mL (≈ 8.51 µM)	8.35 µg/mL (≈ 12.3 µM)	5.9 µg/mL (≈ 8.68 µM)	1.77 µg/mL (≈ 2.61 µM)		7.37 µg/mL (≈ 10.8 µM)						
